Assay results from ChEMBL document CHEMBL3872205, “Design, synthesis and evaluation of novel potent angiotensin II receptor 1 antagonists” (Eur J Med Chem, 2016).

What was measured:
[1] = MRT (0 to infinity) in Wistar rat plasma at 10 mg/kg, po by HPLC analysis; format: ADME, organism-based
Outline: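 Male Wistar rats (180 ± 20 g), 6 per dose group, each given a single oral dose. Blood was drawn by retro-orbital puncture into heparin at predose and at 0.5, 1, 2, 4, 6, 8, 12, 24, 48 and 72 h, then spun at 4000 × g and 4 °C. Plasma with internal standard was acetonitrile-precipitated, filtered and run on reverse-phase C18 HPLC (0.02 mol/L KH2PO4 55% / acetonitrile 45%, 1.0 mL/min). Calibration standards were 0.1–10 µg/mL, fitted by peak-height ratio with 1/conc² weighting.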

[2] = Half life in Wistar rat plasma at 10 mg/kg, po by HPLC analysis; format: ADME, organism-based
[3] = Half life in Wistar rat plasma at 15 mg/kg, po by HPLC analysis; format: ADME, organism-based
[4] = AUC (0 to infinity) in Wistar rat Heart at 15 mg/kg, po by HPLC analysis; format: ADME, organism-based; set-up: dose 15 mg/kg, time infinity, route oral
Outline: (§1)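 Wistar rats (180 ± 20 g) were dosed orally at 10, 15 or 30 mg/kg. Heart, liver, spleen, lung, kidney and brain were collected at 0–72 h (n = 6 per point). Tissue was rinsed, blotted and homogenized in saline (0.25 g/1 mL), then spun at 10,000 × g. Supernatant was methanol-extracted, dried under nitrogen at 50 °C, reconstituted in methanol and run on C18 HPLC (acetonitrile 60%/water 40%, 1.0 mL/min).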

[5] = MRT (0 to 72 hrs) in Wistar rat Heart at 10 mg/kg, po by HPLC analysis; format: ADME, organism-based
Outline: (§2)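 Tissue distribution in male Wistar rats given oral 10, 15 or 30 mg/kg; heart, liver, spleen, lung, kidney and brain collected predose and 0.5–72 h post-dose (n = 6 per time). Tissue rinsed in saline, homogenised 0.25 g/1 mL saline, methanol extraction, dried under nitrogen, reconstituted in methanol. Analysis by reverse-phase C18 HPLC, acetonitrile/water 60:40, 1.0 mL/min, ambient temperature.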

[6] = Half life in Wistar rat Heart at 10 mg/kg, po by HPLC analysis; format: ADME, organism-based; outline: as §2
[7] = Half life in Wistar rat Heart at 15 mg/kg, po by HPLC analysis; format: ADME, organism-based; outline: as §2
[8] = Tmax in Wistar rat Heart at 15 mg/kg, po by HPLC analysis; format: ADME, organism-based
Outline: (§3)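 Male Wistar rats (180 ± 20 g) received a single oral dose of 10, 15 or 30 mg/kg. Tissues were collected at 0, 0.5, 1, 2, 4, 6, 8, 12, 24, 48 and 72 h (n = 6 per point). Samples of 0.25 g were rinsed, then homogenized in saline (0.25 g/1 mL) and centrifuged at 10,000 × g. Supernatant was methanol-extracted, dried under nitrogen at 50 °C and reconstituted in methanol. Analysis was by C18 HPLC (acetonitrile 60% / water 40%, 1.0 mL/min).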

[9] = Cmax in Wistar rat heart at 10 mg/kg, po by HPLC analysis; format: ADME, organism-based; set-up: dose 10 mg/kg, route oral; outline: as §2
[10] = Cmax in Wistar rat heart at 15 mg/kg, po by HPLC analysis; format: ADME, organism-based; set-up: dose 15 mg/kg, route oral; outline: as §2
[11] = AUC (0 to 72 hrs) in Wistar rat liver at 15 mg/kg, po by HPLC analysis; format: ADME, organism-based; set-up: dose 15 mg/kg, time < 72 hr, route oral; outline: as §1
[12] = AUC (0 to infinity) in Wistar rat liver at 30 mg/kg, po by HPLC analysis; format: ADME, organism-based; set-up: dose 30 mg/kg, time infinity, route oral; outline: as §1
[13] = MRT (0 to infinity) in Wistar rat liver at 10 mg/kg, po by HPLC analysis; format: ADME, organism-based; outline: as §3
[14] = MRT (0 to infinity) in Wistar rat liver at 15 mg/kg, po by HPLC analysis; format: ADME, organism-based; outline: as §3
[15] = MRT (0 to infinity) in Wistar rat liver at 30 mg/kg, po by HPLC analysis; format: ADME, organism-based; outline: as §3
[16] = Half life in Wistar rat liver at 30 mg/kg, po by HPLC analysis; format: ADME, organism-based; outline: as §2
[17] = Cmax in Wistar rat liver at 15 mg/kg, po by HPLC analysis; format: ADME, organism-based; set-up: dose 15 mg/kg, route oral; outline: as §2
[18] = AUC (0 to 72 hrs) in Wistar rat spleen at 10 mg/kg, po by HPLC analysis; format: ADME, organism-based; set-up: dose 10 mg/kg, time < 72 hr, route oral; outline: as §1
[19] = AUC (0 to 72 hrs) in Wistar rat spleen at 15 mg/kg, po by HPLC analysis; format: ADME, organism-based; set-up: dose 15 mg/kg, time < 72 hr, route oral; outline: as §1
[20] = AUC (0 to infinity) in Wistar rat spleen at 15 mg/kg, po by HPLC analysis; format: ADME, organism-based; set-up: dose 15 mg/kg, route oral, time infinity; outline: as §1
[21] = AUC (0 to infinity) in Wistar rat spleen at 30 mg/kg, po by HPLC analysis; format: ADME, organism-based; set-up: dose 30 mg/kg, route oral, time infinity; outline: as §1
[22] = MRT (0 to 72 hrs) in Wistar rat spleen at 10 mg/kg, po by HPLC analysis; format: ADME, organism-based; outline: as §3
[23] = MRT (0 to infinity) in Wistar rat spleen at 15 mg/kg, po by HPLC analysis; format: ADME, organism-based; outline: as §3
[24] = MRT (0 to infinity) in Wistar rat spleen at 30 mg/kg, po by HPLC analysis; format: ADME, organism-based; outline: as §3
[25] = Cmax in Wistar rat spleen at 10 mg/kg, po by HPLC analysis; format: ADME, organism-based; set-up: dose 10 mg/kg, route oral; outline: as §2
[26] = Cmax in Wistar rat spleen at 15 mg/kg, po by HPLC analysis; format: ADME, organism-based; set-up: dose 15 mg/kg, route oral; outline: as §2
[27] = AUC (0 to 72 hrs) in Wistar rat lung at 30 mg/kg, po by HPLC analysis; format: ADME, organism-based; set-up: time < 72 hr, dose 30 mg/kg, route oral; outline: as §1
[28] = MRT (0 to 72 hrs) in Wistar rat lung at 30 mg/kg, po by HPLC analysis; format: ADME, organism-based; outline: as §3
[29] = Cmax in Wistar rat lung at 10 mg/kg, po by HPLC analysis; format: ADME, organism-based; set-up: dose 10 mg/kg, route oral; outline: as §2
[30] = AUC (0 to 72 hrs) in Wistar rat kidney at 15 mg/kg, po by HPLC analysis; format: ADME, organism-based; set-up: dose 15 mg/kg, time < 72 hr, route oral; outline: as §1
[31] = AUC (0 to 72 hrs) in Wistar rat kidney at 30 mg/kg, po by HPLC analysis; format: ADME, organism-based; set-up: time < 72 hr, dose 30 mg/kg, route oral; outline: as §1
[32] = MRT (0 to 72 hrs) in Wistar rat kidney at 30 mg/kg, po by HPLC analysis; format: ADME, organism-based; outline: as §2
[33] = MRT (0 to infinity) in Wistar rat kidney at 15 mg/kg, po by HPLC analysis; format: ADME, organism-based; outline: as §3
[34] = Half life in Wistar rat kidney at 10 mg/kg, po by HPLC analysis; format: ADME, organism-based; outline: as §2
[35] = Cmax in Wistar rat kidney at 30 mg/kg, po by HPLC analysis; format: ADME, organism-based; set-up: dose 30 mg/kg, route oral; outline: as §2
[36] = AUC (0 to infinity) in Wistar rat brain at 10 mg/kg, po by HPLC analysis; format: ADME, organism-based; set-up: dose 10 mg/kg, route oral, time infinity; outline: as §1
[37] = Tmax in Wistar rat brain at 15 mg/kg, po by HPLC analysis; format: ADME, organism-based; outline: as §3
[38] = Tmax in Wistar rat brain at 30 mg/kg, po by HPLC analysis; format: ADME, organism-based; outline: as §3
[39] = Cmax in Wistar rat brain at 15 mg/kg, po by HPLC analysis; format: ADME, organism-based; set-up: dose 15 mg/kg, route oral; outline: as §1
[40] = Toxicity in ICR mouse assessed as mortality at 1500 mg/kg, ig after 2 weeks; format: organism-based; conditions: in vivo, po

## CCCCC1=NC2(CCCC2)C(=O)N1Cc1ccc2c(ccn2-c2ccccc2-c2nnn[nH]2)c1
[1]
  MRT inf: 6.61 h
[2]
  half-life: 9.93 h
[3]
  half-life: 9.03 h
[4]
  AUC(0-inf): 6700 ng·h/mL
[5]
  MRT last: 7.68 h
[6]
  half-life: 16.9 h
[7]
  half-life: 15.8 h
[8]
  Tmax: 4.67 h
[9]
  Cmax: 105 ng/mL
[10]
  Cmax: 283 ng/mL
[11]
  AUC(0-t) at 72 h: 4890 ng·h/mL
[12]
  AUC(0-inf): 15600 ng·h/mL
[13]
  MRT inf: 3.58 h
[14]
  MRT inf: 4.77 h
[15]
  MRT inf: 5.49 h
[16]
  half-life: 2.12 h
[17]
  Cmax: 1230 ng/mL
[18]
  AUC(0-t) at 72 h: 9470 ng·h/mL
[19]
  AUC(0-t) at 72 h: 11900 ng·h/mL
[20]
  AUC(0-inf): 12000 ng·h/mL
[21]
  AUC(0-inf): 21000 ng·h/mL
[22]
  MRT last: 20.2 h
[23]
  MRT inf: 13.1 h
[24]
  MRT inf: 20.4 h
[25]
  Cmax: 348 ng/mL
[26]
  Cmax: 2360 ng/mL
[27]
  AUC(0-t) at 72 h: 2360 ng·h/mL
[28]
  MRT last: 4.85 h
[29]
  Cmax: 62.1 ng/mL
[30]
  AUC(0-t) at 72 h: 5730 ng·h/mL
[31]
  AUC(0-t) at 72 h: 22400 ng·h/mL
[32]
  MRT last: 24.9 h
[33]
  MRT inf: 29.4 h
[34]
  half-life: 26.9 h
[35]
  Cmax: 396 ng/mL
[36]
  AUC(0-inf): 346 ng·h/mL
[37]
  Tmax: 4.83 h
[38]
  Tmax: 5.83 h
[39]
  Cmax: 93.3 ng/mL
[40]
  mortality at 336 h: 50%
